13 molecules from paper PMC10864842 (Saudi Pharmaceutical Journal : SPJ, 2024) can be followed below.

“And” between values parts separate entries of the source, which are not always exact repeats. Equal values may be shown once. Read-outs that look alike come from different tables or passages of the source.

A short description of series [1]: MTT assay on oral epithelial normal cells. In kind it is cell-based. A digest of the protocol:
(§1)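 Cells kept in DMEM with 10% (v/v) FBS and 1% (v/v) streptomycin/penicillin at 37 °C and 5% CO2. About 10^4 cells/ml were seeded and grown for 24 h. Test compounds in DMSO were added at 6.25, 12.5, 25, 50 and 100 µg/ml for 24 and 48 h. Medium was replaced with 5 mg/mL MTT for 3–4 h. Formazan was dissolved in acidified isopropanol and read at 630 nm. Viability is expressed as % of untreated cells.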

Series [2] has as its system MDA-MB-231 breast cancer cells. As to the kind of experiment: MTT assay on MDA-MB-231 cells. The following applies: Homo sapiens. Format: cell-based. A digest of the protocol: as §1
For orientation: Tetrazolium assays rely on reduction of a dye to a coloured formazan, in cell work by metabolically active cells.

Series [3] deals with MDA-MB-231 cells. As to the kind of experiment: Annexin V-FITC/PI flow cytometry. In kind it is cell-based. The following applies: MDA-MB-231, Annexin V-FITC & PI, post-treatment. The method in brief: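 MDA-MB-231 cells were kept in DMEM with 10% FBS and 1% streptomycin/penicillin at 37 °C under 5% CO2. Cells were treated with the test compound for 48 h, with doxorubicin as the standard and untreated cells for comparison. Cells were then harvested, rinsed, suspended in PBS, stained with Annexin V-FITC/PI and held 20 min in the dark before flow cytometry. Early apoptosis was Annexin V+/PI−; late apoptosis was Annexin V+/PI+.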
On the technique in general: A flow cytometer gives signals particle by particle.

The target in series [4] is T1, KSP ATPase (Homo sapiens, UniProt P52732).
T1 sequence (P52732 1-1056): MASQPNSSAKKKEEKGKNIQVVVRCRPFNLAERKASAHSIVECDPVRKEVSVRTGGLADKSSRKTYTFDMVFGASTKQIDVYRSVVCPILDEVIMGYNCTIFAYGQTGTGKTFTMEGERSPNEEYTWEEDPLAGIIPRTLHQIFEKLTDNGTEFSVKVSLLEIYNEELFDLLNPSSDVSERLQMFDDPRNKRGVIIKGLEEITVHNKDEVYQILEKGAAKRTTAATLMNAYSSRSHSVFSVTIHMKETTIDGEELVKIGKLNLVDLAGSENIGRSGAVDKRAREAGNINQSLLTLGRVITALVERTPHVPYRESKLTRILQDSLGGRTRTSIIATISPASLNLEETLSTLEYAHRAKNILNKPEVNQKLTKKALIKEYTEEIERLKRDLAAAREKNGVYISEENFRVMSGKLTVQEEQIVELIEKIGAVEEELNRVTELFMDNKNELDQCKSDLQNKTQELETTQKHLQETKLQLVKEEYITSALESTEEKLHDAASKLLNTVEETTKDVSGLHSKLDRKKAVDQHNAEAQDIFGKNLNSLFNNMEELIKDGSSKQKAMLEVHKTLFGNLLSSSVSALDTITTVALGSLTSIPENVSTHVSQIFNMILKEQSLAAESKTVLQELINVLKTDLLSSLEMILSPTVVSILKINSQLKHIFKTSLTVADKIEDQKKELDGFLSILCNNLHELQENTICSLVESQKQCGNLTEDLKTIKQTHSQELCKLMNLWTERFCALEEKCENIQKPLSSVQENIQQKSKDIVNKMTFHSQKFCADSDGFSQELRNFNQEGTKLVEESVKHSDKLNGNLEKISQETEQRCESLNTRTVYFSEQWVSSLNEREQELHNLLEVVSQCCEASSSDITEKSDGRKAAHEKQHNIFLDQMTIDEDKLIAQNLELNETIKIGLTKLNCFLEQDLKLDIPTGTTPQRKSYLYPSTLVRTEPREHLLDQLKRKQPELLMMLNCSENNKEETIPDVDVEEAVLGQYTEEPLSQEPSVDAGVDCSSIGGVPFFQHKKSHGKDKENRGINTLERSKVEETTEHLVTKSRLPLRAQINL
As to the kind of experiment: Microtubule-activated KSP ATPase kinetic assay. Format: biochemical.

For series [5], the target named is T1, KSP ATPase. As to the kind of experiment: Microtubule-activated KSP ATPase end-point assay. The following applies: read-out: KSP ATPase inhibition [%]. In kind it is biochemical.
Series [6] relates to MDA-MB-231 cells. As to the kind of experiment: DNA fragmentation by gel electrophoresis. Format: cell-based. The following applies: post-treatment. The method in brief: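 MDA-MB-231 cells kept in DMEM with 10% FBS and 1% streptomycin/penicillin at 37 °C, 5% CO2. Genomic DNA was extracted with a commercial kit from cells before and after test compound treatment, and its quality was checked by nanodrop. DNA plus 1X loading dye was run on agarose gel, viewed under a UV transilluminator and imaged on a gel documentation system. Doxorubicin served as reference.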

Series [7] deals with MDA-MB-231 cells. As to the kind of experiment: qRT-PCR relative gene expression of P53, BAX and BCL-2. In kind it is cell-based. To be noted: MDA-MB-231, 48 h. A digest of the protocol: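 RNA was extracted from cells after 48 h of treatment with test compound, and its purity was checked by nanodrop. P53, BAX and BCL-2 expression was normalised to β-actin as the housekeeping gene. Treated and untreated cells were compared by ANOVA.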
On the technique in general: Real-time PCR tracks product formation cycle by cycle.

The test system of series [8] is MDA-MB-231 cells. As to the kind of experiment: Morphological study by inverted microscope. Format: cell-based. To be noted: 48 h. The method in brief:
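MDA-MB-231 cells were grown in DMEM with 10% FBS and 1% streptomycin/penicillin at 37 °C, 5% CO2. They were treated with varying concentrations of test compound for 48 h and examined by inverted light microscopy. Phenotypic changes were scored as cell shrinkage, apoptotic body formation and membrane blebbing.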

The target in series [9] is PI3Kδ (Homo sapiens, UniProt O00329). As to the kind of experiment: PI3Kδ inhibition assay. In kind it is biochemical.
Sequence of PI3Kδ (O00329 whole entry): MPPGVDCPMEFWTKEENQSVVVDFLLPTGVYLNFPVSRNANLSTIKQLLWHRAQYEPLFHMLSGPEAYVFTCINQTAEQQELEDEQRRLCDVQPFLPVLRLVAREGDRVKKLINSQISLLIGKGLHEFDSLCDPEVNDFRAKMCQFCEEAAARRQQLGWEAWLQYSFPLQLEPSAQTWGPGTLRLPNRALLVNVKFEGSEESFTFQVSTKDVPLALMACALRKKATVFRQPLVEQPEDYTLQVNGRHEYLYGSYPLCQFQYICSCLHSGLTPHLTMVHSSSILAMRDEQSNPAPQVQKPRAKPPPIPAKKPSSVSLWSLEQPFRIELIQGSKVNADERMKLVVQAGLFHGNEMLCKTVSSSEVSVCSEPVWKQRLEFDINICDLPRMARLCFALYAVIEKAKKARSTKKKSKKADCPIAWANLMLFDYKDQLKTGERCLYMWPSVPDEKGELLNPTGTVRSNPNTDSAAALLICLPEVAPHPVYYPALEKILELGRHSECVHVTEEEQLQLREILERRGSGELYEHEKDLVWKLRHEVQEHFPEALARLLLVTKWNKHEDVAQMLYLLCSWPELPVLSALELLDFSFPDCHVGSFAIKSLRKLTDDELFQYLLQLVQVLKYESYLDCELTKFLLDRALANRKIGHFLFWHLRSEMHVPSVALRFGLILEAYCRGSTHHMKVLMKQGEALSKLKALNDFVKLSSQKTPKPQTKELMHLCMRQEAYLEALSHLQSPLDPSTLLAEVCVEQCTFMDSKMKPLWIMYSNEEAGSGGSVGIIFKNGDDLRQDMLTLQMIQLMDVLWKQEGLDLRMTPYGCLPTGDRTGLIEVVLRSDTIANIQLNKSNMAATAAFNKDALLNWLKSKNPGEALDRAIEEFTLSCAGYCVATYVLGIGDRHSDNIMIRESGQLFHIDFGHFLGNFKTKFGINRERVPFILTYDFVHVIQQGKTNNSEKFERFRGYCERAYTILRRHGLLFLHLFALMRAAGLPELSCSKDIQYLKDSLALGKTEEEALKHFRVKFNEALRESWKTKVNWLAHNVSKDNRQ
Sequence of PI3Kδ (P27986 whole entry partner): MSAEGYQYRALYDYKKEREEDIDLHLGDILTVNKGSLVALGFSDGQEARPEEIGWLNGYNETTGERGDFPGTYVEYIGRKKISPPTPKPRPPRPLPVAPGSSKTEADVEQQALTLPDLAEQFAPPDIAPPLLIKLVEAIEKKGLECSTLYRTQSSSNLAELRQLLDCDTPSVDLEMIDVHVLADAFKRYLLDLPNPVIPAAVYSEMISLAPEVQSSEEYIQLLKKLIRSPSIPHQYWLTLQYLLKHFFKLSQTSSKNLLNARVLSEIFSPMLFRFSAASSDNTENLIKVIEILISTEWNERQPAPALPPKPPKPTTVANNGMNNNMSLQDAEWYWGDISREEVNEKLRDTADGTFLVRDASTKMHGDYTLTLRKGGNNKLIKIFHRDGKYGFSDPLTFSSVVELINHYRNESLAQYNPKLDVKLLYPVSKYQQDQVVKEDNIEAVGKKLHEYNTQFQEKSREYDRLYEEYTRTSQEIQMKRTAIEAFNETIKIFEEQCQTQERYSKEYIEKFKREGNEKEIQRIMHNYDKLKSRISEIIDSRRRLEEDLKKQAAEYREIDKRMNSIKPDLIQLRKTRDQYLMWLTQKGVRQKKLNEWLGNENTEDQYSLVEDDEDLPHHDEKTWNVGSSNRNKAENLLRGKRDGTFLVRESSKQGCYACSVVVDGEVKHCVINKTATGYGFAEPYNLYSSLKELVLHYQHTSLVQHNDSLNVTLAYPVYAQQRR
Where [10] appears, read: MDA-MB-231, 24 h, read-out: IC50 after 24 h (µM).
Setting [11] is: MDA-MB-231, 24 h, read-out: IC50 after 24 h in µg/mL.
The mark [12] stands for this setting: MDA-MB-231, 48 h, read-out: IC50 after 48 h (µM).
[13] abbreviates: MDA-MB-231, 48 h, read-out: IC50 after 48 h in µg/mL.

What is called inhibition is the drop in the measured response relative to a control, in per cent.

Turning to `O=c1c2cc(Cl)ccc2nc(S)n1-c1ccc(F)cc1` [Compound 1, 6-Chloro-3-(4-fluorophenyl)-2-mercaptoquinazolin-4(3H)-one], the IC50 at 48 h in series [1] was 80 µg/mL and 261 µM. The IC50 in series [2] (setting [10]) was 44.3 µM; in series [2] (setting [11]), 13.6 ± 0.12 µg/mL; in [2] (setting [12]) it was 23.6 µM; in series [2] (setting [13]), 7.23 ± 0.15 µg/mL.

As for `CCSc1nc2ccc(Cl)cc2c(=O)n1-c1ccc(F)cc1` [Compound 3a, 6-Chloro-2-(ethylthio)-3-(4-fluorophenyl)quinazolin-4(3H)-one], the “Number of cells in the early and late apoptosis versus untreated cells” value in [3] is listed as “significant increase”. Also, the IC50 in series [4] is 0.0887 ± 0.00316 µM; in series [2] (setting [10]), 28.5 µM; in [2] (setting [11]), 9.54 ± 0.11 µg/mL; in [2] (setting [12]), 14.5 µM; in [2] (setting [13]) it was 4.86 ± 0.18 µg/mL; in series [9], 0.0382 ± 0.00215 µM. Also, the IC50 at 48 h in series [1] is 98.3 µg/mL and 294 µM. Besides, the inhibition at 2 µM in [5] was 88.3 ± 3.86%. Further, in series [6], the DNA fragmentation entry is given as “internucleosomal fragmentation was noticed”. Besides, the “Relative gene expression of BAX” value in series [7] is listed as “significant overexpression”. Further, in series [7], the “Relative gene expression of BCL-2” value is “downregulation”. For the same molecule, in [7], the “Relative gene expression of P53” value is on record as “significant overexpression”. Also, the “Morphological changes of treated cells” value in series [8] was “cell shrinkage, apoptotic bodies formation, and membrane blebbing”.

In the case of `CCOC(=O)CSc1nc2ccc(Cl)cc2c(=O)n1-c1ccc(F)cc1` [Compound 3c, Ethyl 2-((6-chloro-3-(4-fluorophenyl)-4-oxo-3,4-dihydroquinazolin-2-yl)thio)acetate], the IC50 at 48 h in series [1] is 58.3 µg/mL and 148 µM. Further, the IC50 in series [2] (setting [10]) is 56 µM; in [2] (setting [11]), 22 ± 0.13 µg/mL; in series [2] (setting [12]) it was 17.8 µM; in series [2] (setting [13]), 7.01 ± 0.12 µg/mL.

For `O=c1c2cc(Cl)ccc2nc(SCc2ccc(Cl)cc2)n1-c1ccc(F)cc1` [Compound 3d, 6-Chloro-2-((4-chlorobenzyl)thio)-3-(4-fluorophenyl)quinazolin-4(3H)-one], the IC50 at 48 h in series [1] was 65.4 µg/mL and 152 µM. The IC50 in series [2] (setting [10]) is 21 µM; in series [2] (setting [11]) it was 9.05 ± 0.1 µg/mL; in series [2] (setting [12]) it was 15.3 µM; in series [2] (setting [13]), 6.59 ± 0.09 µg/mL.

Turning to `O=c1c2cc(Cl)ccc2nc(SCc2ccc(C(F)(F)F)cc2)n1-c1ccc(F)cc1` [Compound 3f, 6-Chloro-3-(4-fluorophenyl)-2-((4-(trifluoromethyl)benzyl)thio)quinazolin-4(3H)-one], the IC50 at 48 h in series [1] is 67.8 µg/mL and 146 µM. Besides, the IC50 is 58.9 µM in [2] (setting [10]), 27.39 ± 0.1 µg/mL in [2] (setting [11]), 37 µM in series [2] (setting [12]) and 17.19 ± 0.12 µg/mL in series [2] (setting [13]).

On to `O=c1c2cc(Cl)ccc2nc(SCc2cc(C(F)(F)F)cc(C(F)(F)F)c2)n1-c1ccc(F)cc1` [Compound 3g, 2-((3,5-Bis(trifluoromethyl)benzyl)thio)-6-chloro-3-(4-fluorophenyl)quinazolin-4(3H)-one], for which the IC50 was 0.0774 µM in series [4]; 50.5 µM in series [2] (setting [10]); 26.92 ± 0.09 µg/mL in series [2] (setting [11]); 38.1 µM in [2] (setting [12]); 20.3 ± 0.23 µg/mL in series [2] (setting [13]); 0.0578 ± 0.00275 µM in [9]. Besides, the IC50 at 48 h in series [1] was 70.4 µg/mL and 132 µM. In addition, the inhibition at 2 µM in [5] was determined as 90.5 ± 2.16%.

As to `O=c1c2cc(Cl)ccc2nc(SCc2ccc(Br)cc2F)n1-c1ccc(F)cc1` [Compound 3h, 2-((4-Bromo-2-fluorobenzyl)thio)-6-chloro-3-(4-fluorophenyl)quinazolin-4(3H)-one], the IC50 in [4] was 0.0735 µM; in series [2] (setting [10]), 30.2 µM; in series [2] (setting [11]), 14.89 ± 0.11 µg/mL; in [2] (setting [12]) it was 16.5 µM; in series [2] (setting [13]) it was 8.14 ± 0.13 µg/mL; in series [9] it was 0.0538 ± 0.0031 µM. Moreover, the IC50 at 48 h in series [1] is 51.4 µg/mL and 104 µM. In series [5], the inhibition at 2 µM amounted to 92.6 ± 2.35%.

On to `N#Cc1ccc(CSc2nc3ccc(Cl)cc3c(=O)n2-c2ccc(F)cc2)cc1` [Compound 3i, 4-(((6-Chloro-3-(4-fluorophenyl)-4-oxo-3,4-dihydroquinazolin-2-yl)thio)methyl)benzonitrile], for which the IC50 at 48 h in series [1] was 86.5 µg/mL and 205 µM. The IC50 is 95.6 µM in series [2] (setting [10]), 40.33 ± 0.11 µg/mL in series [2] (setting [11]), 62.8 µM in [2] (setting [12]) and 26.49 ± 0.13 µg/mL in series [2] (setting [13]).

As for `O=c1c2cc(Cl)ccc2nc(SCc2ccc([N+](=O)[O-])cc2)n1-c1ccc(F)cc1` [Compound 3j, 6-Chloro-3-(4-fluorophenyl)-2-((4-nitrobenzyl)thio)quinazolin-4(3H)-one], in series [1], the IC50 at 48 h was 78.3 µg/mL and 177 µM. In addition, the IC50 in series [2] (setting [10]) is 50.9 µM; in [2] (setting [11]) it was 22.48 ± 0.12 µg/mL; in series [2] (setting [12]), 31.6 µM; in series [2] (setting [13]), 13.96 ± 0.12 µg/mL.

Consider `O=C1c2ccccc2C(=O)N1CSc1nc2ccc(Cl)cc2c(=O)n1-c1ccc(F)cc1` [Compound 3k, 2-(((6-Chloro-3-(4-fluorophenyl)-4-oxo-3,4-dihydroquinazolin-2-yl)thio)methyl)isoindoline-1,3-dione], for which the IC50 at 48 h in series [1] was 80.5 µg/mL and 173 µM. Further, the IC50 in series [2] (setting [10]) was 38 µM; in series [2] (setting [11]) it was 17.71 ± 0.14 µg/mL; in series [2] (setting [12]), 18.4 µM; in series [2] (setting [13]) it was 8.57 ± 0.1 µg/mL.

As for `O=C(CSc1nc2ccc(Cl)cc2c(=O)n1-c1ccc(F)cc1)Nc1cccc2ccccc12` [Compound 3l, 2-((6-Chloro-3-(4-fluorophenyl)-4-oxo-3,4-dihydroquinazolin-2-yl)thio)-N-(naphthalen-1-yl)acetamide], the IC50 at 48 h in series [1] is 79 µg/mL and 161 µM. Moreover, the IC50 in series [2] (setting [10]) was 26.9 µM; in [2] (setting [11]) it was 13.18 ± 0.13 µg/mL; in series [2] (setting [12]), 14.2 µM; in series [2] (setting [13]) it was 6.98 ± 0.12 µg/mL.

In the case of `COc1cccc2c1C(=O)c1c(O)c3c(c(O)c1C2=O)C[C@@](O)(C(=O)CO)C[C@@H]3O[C@H]1C[C@H](N)[C@H](O)[C@H](C)O1` [Doxorubicin, reference compound], the IC50 at 48 h in series [1] was 40.5 µg/mL and 74.5 µM. Further, the IC50 in series [2] (setting [12]) is 1.41 µM; in series [2] (setting [13]), 0.77 ± 0.14 µg/mL.

With `Cc1ccc(C(=O)N(CCCN)[C@@H](c2nc3cc(Cl)ccc3c(=O)n2Cc2ccccc2)C(C)C)cc1` [Ispinesib, reference compound], the inhibition at 2 µM in series [5] was 95.5 ± 2.24%.
